ChEMBL document CHEMBL1208737, “Synthesis and in vitro evaluation of N-alkyl-3-hydroxy-3-(2-imino-3-methyl-5-oxoimidazolidin-4-yl)indolin-2-one analogs as potential anticancer agents” (2010)

Experiments:
Assay type in all cases: functional
RXF 393 = experiment: Growth inhibition of human RXF393 cells by sulforhodamine B assay
Outline: (§1)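 Five-dose response testing across a 57-line human tumour panel (leukemia, non-small cell lung, colon, CNS, melanoma, ovarian, renal, prostate, breast), done after a single-dose primary screen run per the NCI method. Effect plotted against log10 molar drug concentration for each cell line. GI50 is the concentration giving a 50% reduction in net protein increase versus control cells.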

NCI-H226 = experiment: Growth inhibition of human NCI-H226 cells by sulforhodamine B assay; outline: as §1
BT-549 = experiment: Growth inhibition of human BT549 cells by sulforhodamine B assay; outline: as §1
LOX IMVI = experiment: Growth inhibition of human LOXIMVI cells by sulforhodamine B assay
Outline: (§2)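 Five-dose response testing across the 57-line human tumour panel. Growth effect was plotted against log10 drug concentration for each cell line. GI50 is the molar concentration giving a 50% reduction in net protein increase relative to untreated control cells. TGI (total growth inhibition) and LC50 (concentration lethal to 50% of cells) were read from the same curves.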

OVCAR-5 = experiment: Growth inhibition of human OVCAR5 cells by sulforhodamine B assay; outline: as §1
COLO 205 = experiment: Growth inhibition of human COLO205 cells by sulforhodamine B assay; outline: as §1
SK-MEL-5 = experiment: Growth inhibition of human SK-MEL-5 cells by sulforhodamine B assay; outline: as §1
A498 = experiment: Growth inhibition of human A498 cells by sulforhodamine B assay; outline: as §1
CAKI-1 = experiment: Growth inhibition of human Caki1 cells by sulforhodamine B assay; outline: as §1
T47D = experiment: Growth inhibition of human T47D cells by sulforhodamine B assay
Outline: (§3)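 Part of a 57-line human tumour cell panel run at five doses. Growth effect was plotted against log10 molar drug concentration for each cell line. GI50 is the concentration giving a 50% reduction in net protein increase relative to untreated control cells, read from the dose-response curve.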

OVCAR-3 = experiment: Growth inhibition of human OVCAR-3 cells by sulforhodamine B assay; outline: as §1
[1] = Growth inhibition of human […] cells by sulforhodamine B assay; outline: as §1
PC-3 = experiment: Growth inhibition of human PC3 cells by sulforhodamine B assay; outline: as §1
K562 = experiment: Growth inhibition of human K562 cells by sulforhodamine B assay; outline: as §1
DU-145 = experiment: Growth inhibition of human DU145 cells by sulforhodamine B assay; outline: as §1
786-0 = experiment: Growth inhibition of human 786-0 cells by sulforhodamine B assay; outline: as §1
HCC 2998 = experiment: Growth inhibition of human HCC2998 cells by sulforhodamine B assay; outline: as §1
UO-31 = experiment: Growth inhibition of human UO31 cells by sulforhodamine B assay; outline: as §3
TK-10 = experiment: Growth inhibition of human TK10 cells by sulforhodamine B assay; outline: as §3
KM12 = experiment: Growth inhibition of human KM12 cells by sulforhodamine B assay; outline: as §1
CCRF-CEM = experiment: Growth inhibition of human CCRF-CEM cells by sulforhodamine B assay; outline: as §1
SW-620 = experiment: Growth inhibition of human SW620 cells by sulforhodamine B assay; outline: as §1
SNB-75 = experiment: Growth inhibition of human SNB75 cells by sulforhodamine B assay; outline: as §1
NCI-H322M = experiment: Growth inhibition of human NCI-H322M cells by sulforhodamine B assay; outline: as §1
EKVX = experiment: Growth inhibition of human EKVX cells by sulforhodamine B assay; outline: as §1
MCF7 = experiment: Growth inhibition of human MCF7 cells by sulforhodamine B assay; outline: as §1
MOLT-4 = experiment: Growth inhibition of human MOLT4 cells by sulforhodamine B assay; outline: as §1
SF-268 = experiment: Growth inhibition of human SF268 cells by sulforhodamine B assay; outline: as §1
M14 = experiment: Growth inhibition of human M14 cells by sulforhodamine B assay; outline: as §1
[2] = Growth inhibition of human Hs 578T cells by sulforhodamine B assay; outline: as §1
SK-MEL-2 = experiment: Growth inhibition of human SK-MEL-2 cells by sulforhodamine B assay; outline: as §1
UACC-62 = experiment: Growth inhibition of human UACC62 cells by sulforhodamine B assay; outline: as §3
NCI-H23 = experiment: Growth inhibition of human NCI-H23 cells by sulforhodamine B assay; outline: as §1
HCT-15 = experiment: Growth inhibition of human HCT15 cells by sulforhodamine B assay; outline: as §1
MDA-MB-468 = experiment: Growth inhibition of human MDA-MB-468 cells by sulforhodamine B assay; outline: as §1
SK-MEL-28 = experiment: Growth inhibition of human SK-MEL-28 cells by sulforhodamine B assay; outline: as §1
Malme-3M = experiment: Growth inhibition of human MALME-3M cells by sulforhodamine B assay; outline: as §1
IGROV-1 = experiment: Growth inhibition of human IGROV1 cells by sulforhodamine B assay; outline: as §1
SF-295 = experiment: Growth inhibition of human SF295 cells by sulforhodamine B assay; outline: as §1
SK-OV-3 = experiment: Growth inhibition of human SKOV3 cells by sulforhodamine B assay; outline: as §1
MDA-MB-435 = experiment: Growth inhibition of human MDA-MB-435 cells by sulforhodamine B assay; outline: as §1
UACC-257 = experiment: Growth inhibition of human UACC257 cells by sulforhodamine B assay; outline: as §3
HOP-62 = experiment: Growth inhibition of human HOP62 cells by sulforhodamine B assay; outline: as §1
HT-29 = experiment: Growth inhibition of human HT-29 cells by sulforhodamine B assay; outline: as §1
OVCAR-4 = experiment: Growth inhibition of human OVCAR4 cells by sulforhodamine B assay; outline: as §1
NCI-H460 = experiment: Growth inhibition of human NCI-H460 cells by sulforhodamine B assay; outline: as §1
HCT-116 = experiment: Growth inhibition of human HCT116 cells by sulforhodamine B assay; outline: as §1
MDA-MB-231 = experiment: Growth inhibition of human MDA-MB-231 cells by sulforhodamine B assay; outline: as §1
OVCAR-8 = experiment: Growth inhibition of human OVCAR8 cells by sulforhodamine B assay; outline: as §1
NCI-H522 = experiment: Growth inhibition of human NCI-H522 cells by sulforhodamine B assay; outline: as §1
A549 = experiment: Growth inhibition of human A549 cells by sulforhodamine B assay; outline: as §2
SNB-19 = experiment: Growth inhibition of human SNB19 cells by sulforhodamine B assay; outline: as §1
NCI/ADR-RES = experiment: Growth inhibition of human NCI/ADR-RES cells by sulforhodamine B assay; outline: as §1
SN12C = experiment: Growth inhibition of human SN12C cells by sulforhodamine B assay; outline: as §1
ACHN = experiment: Growth inhibition of human ACHN cells by sulforhodamine B assay; outline: as §1
HL-60(TB) = experiment: Growth inhibition of human HL-60(TB) cells by sulforhodamine B assay; outline: as §1
SF-539 = experiment: Growth inhibition of human SF539 cells by sulforhodamine B assay; outline: as §1
[3] = read-out: LC50 (the source's name)

## COc1ccc(CN2C(=O)C(O)(C3C(=O)NC(=N)N3C)c3cc(Cl)ccc32)cc1 (stereo unspecified)
RXF 393
  GI50: 6.29 µM
RXF 393; [3]
  CC50: > 100 µM
NCI-H226
  GI50: 26.8 µM
NCI-H226; [3]
  CC50: > 100 µM
BT-549
  GI50: 2980 nM
  LC50: 54.9 µM
LOX IMVI
  GI50: 750 nM
  TGI: 11.8 µM
LOX IMVI; [3]
  CC50: 60 µM
OVCAR-5
  GI50: 34.9 µM
OVCAR-5; [3]
  CC50: > 100 µM
COLO 205
  GI50: 14.3 µM
COLO 205; [3]
  CC50: > 100 µM
SK-MEL-5
  GI50: 22.6 µM
SK-MEL-5; [3]
  CC50: > 100 µM
A498
  GI50: 34.5 µM
A498; [3]
  CC50: > 100 µM
CAKI-1
  GI50: 1980 nM
CAKI-1; [3]
  CC50: > 100 µM
T47D
  GI50: 13.5 µM
  LC50: > 100 µM
OVCAR-3
  GI50: 2080 nM
OVCAR-3; [3]
  CC50: 11.5 µM
[1]
  GI50: 2620 nM
[1]; [3]
  CC50: > 100 µM
PC-3
  GI50: 4.27 µM
PC-3; [3]
  CC50: > 100 µM
K562
  GI50: 5.04 µM
K562; [3]
  CC50: > 100 µM
DU-145
  GI50: 3.76 µM
DU-145; [3]
  CC50: 74.6 µM
786-0
  GI50: 3.44 µM
786-0; [3]
  CC50: 43 µM
HCC 2998
  GI50: 18.7 µM
  LC50: 73.9 µM
UO-31
  GI50: 4.15 µM
UO-31; [3]
  CC50: > 100 µM
TK-10
  GI50: 4.11 µM
TK-10; [3]
  CC50: > 100 µM
KM12
  GI50: 2050 nM
KM12; [3]
  CC50: 30 µM
CCRF-CEM
  GI50: 2060 nM
CCRF-CEM; [3]
  CC50: > 100 µM
SW-620
  GI50: 2590 nM
SW-620; [3]
  CC50: 49.6 µM
SNB-75
  GI50: 3.39 µM
SNB-75; [3]
  CC50: > 100 µM
NCI-H322M
  GI50: 14.3 µM
NCI-H322M; [3]
  CC50: > 100 µM
EKVX
  GI50: 28.5 µM
  LC50: > 100 µM
MCF7
  GI50: 3.22 µM
  LC50 (concentration killing 50% of starting cells): > 100 µM
MOLT-4
  GI50: 2940 nM
MOLT-4; [3]
  CC50: > 100 µM
SF-268
  GI50: 3.31 µM
SF-268; [3]
  CC50: 64.9 µM
M14
  GI50: 3.59 µM
  LC50: 61.4 µM
[2]
  GI50: 2040 nM
[2]; [3]
  CC50: > 100 µM
SK-MEL-2
  GI50: 10.4 µM
SK-MEL-2; [3]
  CC50: 96 µM
UACC-62
  GI50: 23.4 µM
UACC-62; [3]
  CC50: > 100 µM
NCI-H23
  GI50: 4.74 µM
  LC50: > 100 µM
HCT-15
  GI50: 12.6 µM
  LC50 (concentration killing 50% of starting cells): > 100 µM
MDA-MB-468
  GI50: 2290 nM
  LC50 (concentration causing 50% net cell kill): > 100 µM
SK-MEL-28
  GI50: 50.3 µM
SK-MEL-28; [3]
  CC50: > 100 µM
Malme-3M
  GI50: 29.6 µM
Malme-3M; [3]
  CC50: > 100 µM
IGROV-1
  GI50: 2590 nM
IGROV-1; [3]
  CC50: > 100 µM
SF-295
  GI50: 3.71 µM
SF-295; [3]
  CC50: > 100 µM
SK-OV-3
  GI50: 30.1 µM
SK-OV-3; [3]
  CC50: > 100 µM
MDA-MB-435
  GI50: 6.12 µM
MDA-MB-435; [3]
  CC50: 93.1 µM
UACC-257
  GI50: 1430 nM
  LC50: 19.4 µM
HOP-62
  GI50: 5.12 µM
HOP-62; [3]
  CC50: > 100 µM
HT-29
  GI50: 1380 nM
  LC50: 44.1 µM
OVCAR-4
  GI50: 5.52 µM
OVCAR-4; [3]
  CC50: > 100 µM
NCI-H460
  GI50: 26.8 µM
  LC50: > 100 µM
HCT-116
  GI50: 3000 nM
  LC50: 34.5 µM
MDA-MB-231
  GI50: 8.55 µM
MDA-MB-231; [3]
  CC50: > 100 µM
OVCAR-8
  GI50: 1350 nM
OVCAR-8; [3]
  CC50: 17.2 µM
NCI-H522
  GI50: 1860 nM
  LC50 (concentration killing 50% of cells): 20.5 µM
A549
  GI50: 190 nM
  LC50: 10.9 µM
  TGI: 1960 nM
SNB-19
  GI50: 17.2 µM
SNB-19; [3]
  CC50: > 100 µM
NCI/ADR-RES
  GI50: 1880 nM
NCI/ADR-RES; [3]
  CC50: 36.5 µM
SN12C
  GI50: 5.94 µM
SN12C; [3]
  CC50: > 100 µM
ACHN
  GI50: 20.4 µM
ACHN; [3]
  CC50: > 100 µM
HL-60(TB)
  GI50: 3.22 µM
  LC50: > 100 µM
SF-539
  GI50: 3.12 µM
SF-539; [3]
  CC50: 79.1 µM
